Structures are written as SMILES.

Assay [1] concerns Bacillus cereus. The assay is described as follows: Inhibition of Bacillus cereus metallo beta lactamase Bc2 assessed as residual enzyme activity at 100 uM.
A short description of assay [2]: Inhibition of metallo beta lactamase VIM4 assessed as residual enzyme activity at 100 uM.
Assay [3] is described as follows: Inhibition of metallo beta lactamase VIM2 assessed as residual enzyme activity at 100 uM.
In assay [4] the target is Metallo beta-lactamase (Pseudomonas aeruginosa) (UniProt Q6TUJ4). The experiment in a line: Inhibition of Pseudomonas aeruginosa 101/1477 metallo beta lactamase IMP1 expressed in Escherichia coli assessed as residual enzyme activity at 100 uM in absence of zinc.
Assay [5] shares this target. The experiment in a line: Inhibition of Pseudomonas aeruginosa 101/1477 metallo beta lactamase IMP1 expressed in Escherichia coli assessed as residual enzyme activity at 100 uM in presence of zinc chloride. Put shortly: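 IMP-1 at 0.03–0.7 nM was preincubated 30 min at room temperature with 100 μM inhibitor in 20 mM HEPES pH 7.0 with 20 μg/ml BSA plus 100 μM ZnCl2. The reaction was then started with 100 μM imipenem. The initial rate of three samples was taken as mean percent of the rate without inhibitor ± SD.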

Assay [6] deals with Beta-lactamase L1 (Stenotrophomonas maltophilia) (UniProt P52700). The assay is described as follows: Inhibition of Stenotrophomonas maltophilia metallo beta lactamase L1 assessed as residual enzyme activity at 100 uM.
The test system of assay [7] is Fluoribacter gormanii. The assay is described as follows: Inhibition of Legionella gormani beta lactamase metallo FEZ1 expressed in Escherichia coli assessed as residual enzyme activity at 100 uM. Put shortly:
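Purified enzyme (0.03–0.7 nM) in 20 mM HEPES pH 7.0 with 20 μg/ml BSA was preincubated 30 min at room temperature with 100 μM inhibitor, diluted from 10 mM DMSO stock. Nitrocefin (100 μM) was then added and the initial hydrolysis rate measured. Residual activity is the mean (±SD) of three samples as percent of the uninhibited rate.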

The target of assay [8] is Beta-lactamase (Aeromonas hydrophila) (UniProt Q44079). The experiment in a line: Ratio of Kcat to Km for Aeromonas hydrophila beta lactamase CphA at pH 10.0. In short, it runs like this: (§1)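 Wild-type CphA kinetics with imipenem as substrate, measured in a mixed buffer adjusted to the stated pH with HCl or NaOH. The buffer held 40 mM sodium acetate, 20 mM each of cacodylate, MOPS, TAPS, CHES and CAPS, and 20 μg/ml BSA. Runs were at 30°C in thermostatted cells. Km and kcat came from initial rates. At pH 10 only kcat/Km was taken, because imipenem hydrolyses spontaneously.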

Assay [9] has the same target. The experiment in a line: Ratio of Kcat to Km for Aeromonas hydrophila beta lactamase CphA at pH 7.0. Put shortly: as §1
Assay [10] has the same target. The experiment in a line: Ratio of Kcat to Km for Aeromonas hydrophila beta lactamase CphA at pH 9.0. Put shortly:
as §1

Assay [11] shares this target. The experiment in a line: Ratio of Kcat to Km for Aeromonas hydrophila beta lactamase CphA at pH 8.0. In short, it runs like this:
as §1

Chain of Metallo beta-lactamase (Pseudomonas aeruginosa) (Q6TUJ4 as listed by the source): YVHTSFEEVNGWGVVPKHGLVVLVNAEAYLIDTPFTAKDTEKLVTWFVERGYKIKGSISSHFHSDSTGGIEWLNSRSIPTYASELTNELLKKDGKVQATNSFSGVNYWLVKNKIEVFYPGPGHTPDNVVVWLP
Chain of Beta-lactamase (Aeromonas hydrophila) (Q44079 as listed by the source): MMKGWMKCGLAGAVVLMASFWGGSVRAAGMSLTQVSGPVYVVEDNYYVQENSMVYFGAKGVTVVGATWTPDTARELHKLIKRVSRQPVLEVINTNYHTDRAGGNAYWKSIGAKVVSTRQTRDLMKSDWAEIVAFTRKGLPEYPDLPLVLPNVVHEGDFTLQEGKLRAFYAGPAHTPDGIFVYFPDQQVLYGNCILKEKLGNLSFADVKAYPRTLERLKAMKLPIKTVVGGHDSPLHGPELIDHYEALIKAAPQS
Chain of Beta-lactamase L1 (Stenotrophomonas maltophilia) (P52700 34-290 limits assumed): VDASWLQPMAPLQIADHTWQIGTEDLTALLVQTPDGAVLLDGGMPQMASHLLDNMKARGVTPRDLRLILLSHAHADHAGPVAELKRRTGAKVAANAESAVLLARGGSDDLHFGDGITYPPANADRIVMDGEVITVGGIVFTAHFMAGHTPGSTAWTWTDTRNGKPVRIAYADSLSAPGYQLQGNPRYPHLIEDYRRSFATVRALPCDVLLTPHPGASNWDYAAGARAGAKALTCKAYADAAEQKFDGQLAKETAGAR

Take `O=C(O)c1ccc(C(=O)O)nc1`: the Activity was 99% in assay [1]; 97% in [2]; 97% in assay [3]; 99% in [4]; 81% in assay [5]; 94% in assay [6]. In [7], the Activity stood at 80%.
For the compound `O=C(O)c1ccccn1`, the Activity was 95% in [1]; 59% in assay [2]; 80% in [3]; 31% in assay [4]; 54% in [5]; 29% in assay [6]. Moreover, in [7], the Activity was 62%.
For the compound `CC(O)[C@H]1C(=O)N2C(C(=O)O)=C(SCCNC=N)C[C@H]12` (single isomer, unassigned), the Ratio in assay [8] was 0.44 µM⁻¹ s⁻¹; in assay [9], 1.8 µM⁻¹ s⁻¹; in [10] it was 0.78 µM⁻¹ s⁻¹; in assay [11], 1.7 µM⁻¹ s⁻¹.
On to `O=C(O)c1cccnc1C(=O)O`, for which the Activity in assay [1] came out at 98%; in assay [2], 73%; in [3], 106%; in [4], 89%; in assay [5], 67%; in assay [6] it was 93%. Also, the Activity in [7] amounted to 62%.
For the compound `O=C(O)c1ccncc1C(=O)O`, the Activity in [1] turned out to be 97%; in [2], 100%; in assay [3] it was 92%; in assay [4] it was 91%; in assay [5], 88%; in [6] it was 97%. In addition, in [7], the Activity amounted to 93%.
`O=C(O)c1cccc(C(=O)O)n1`: the Activity is 95% in assay [1]; 88% in assay [2]; 96% in [3]; 2% in assay [4]; 72% in [5]; 92% in [6]. Also, the Activity in assay [7] worked out at 77%.
Consider `O=C(O)c1ccnc(C(=O)O)c1`, for which the Activity in assay [1] was determined as 97%; in [2], 90%; in assay [3] it was 98%; in [4], 94%; in assay [5], 78%; in assay [6] it was 78%. For the same compound, the Activity in assay [7] was 65%.
